Assay: organ radiation dose estimates, OLINDA 1.1, ICRP-60
Assay type: in vivo, human
How it was run: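 Whole-body PET-MR ran as nine scans to 214 min. Organ VOIs were drawn in AMIDE, giving decay-corrected %IA per VOI; remainder = whole body minus measured organs. TIACs came from the exponential model (EXM) in OLINDA 1.1. Per-participant organ doses used 70 kg adult male or 55 kg female models in OLINDA 1.1. Effective dose (mSv) = organ absorbed doses × ICRP-60 tissue weighting factors.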

## COC(=O)[C@@H](N)CC(=O)Nc1ccc2c(c1)Cc1cc([18F])ccc1-2 [[^18F]RP-115, methyl N^4-(7-[^18F]fluoro-9H-fluoren-2-yl)asparaginate]
Female n=4, mean±SD
  Estimated dose, Upper, lower intestine wall: 0.0160±0.0012 mGy/MBq
  Estimated dose, Urinary bladder wall: 0.0588±0.0438 mGy/MBq
  Estimated dose, Uterus: 0.0569±0.0512 mGy/MBq
M1 (326 MBq)
  Effective dose (whole body): 6.74 mSv
  Estimated absorbed dose, Adrenals: 6.51 mGy
  Estimated absorbed dose, Brain: 5.63 mGy
  Estimated absorbed dose, Breasts: 2.73 mGy
  Estimated absorbed dose, Gallbladder wall: 9.08 mGy
  Estimated absorbed dose, Heart wall: 8.79 mGy
  Estimated absorbed dose, Kidneys: 72.0 mGy
  Estimated absorbed dose, Liver: 16.0 mGy
  Estimated absorbed dose, Lower large intestine wall: 3.45 mGy
  Estimated absorbed dose, Lungs: 19.7 mGy
  Estimated absorbed dose, Muscle: 3.00 mGy
  Estimated absorbed dose, Osteogenic cells: 4.07 mGy
  Estimated absorbed dose, Pancreas: 6.41 mGy
  Estimated absorbed dose, Red marrow: 3.42 mGy
  Estimated absorbed dose, Remainder: 4.10 mGy
  Estimated absorbed dose, Skin: 2.10 mGy
  Estimated absorbed dose, Small intestine: 13.8 mGy
  Estimated absorbed dose, Spleen: 21.3 mGy
  Estimated absorbed dose, Stomach wall: 4.33 mGy
  Estimated absorbed dose, Testes: 2.12 mGy
  Estimated absorbed dose, Thymus: 16.7 mGy
  Estimated absorbed dose, Thyroid: 3.39 mGy
  Estimated absorbed dose, Upper, lower intestine wall: 5.37 mGy
  Estimated absorbed dose, Urinary bladder wall: 3.65 mGy
M2 (289 MBq)
  Effective dose (whole body): 5.48 mSv
  Estimated absorbed dose, Adrenals: 4.94 mGy
  Estimated absorbed dose, Brain: 3.03 mGy
  Estimated absorbed dose, Breasts: 2.26 mGy
  Estimated absorbed dose, Gallbladder wall: 6.41 mGy
  Estimated absorbed dose, Heart wall: 6.46 mGy
  Estimated absorbed dose, Kidneys: 37.8 mGy
  Estimated absorbed dose, Liver: 16.6 mGy
  Estimated absorbed dose, Lower large intestine wall: 2.97 mGy
  Estimated absorbed dose, Lungs: 11.0 mGy
  Estimated absorbed dose, Muscle: 2.55 mGy
  Estimated absorbed dose, Osteogenic cells: 3.58 mGy
  Estimated absorbed dose, Pancreas: 4.30 mGy
  Estimated absorbed dose, Red marrow: 2.76 mGy
  Estimated absorbed dose, Remainder: 3.32 mGy
  Estimated absorbed dose, Skin: 1.85 mGy
  Estimated absorbed dose, Small intestine: 9.32 mGy
  Estimated absorbed dose, Spleen: 7.24 mGy
  Estimated absorbed dose, Stomach wall: 3.41 mGy
  Estimated absorbed dose, Testes: 2.02 mGy
  Estimated absorbed dose, Thymus: 4.68 mGy
  Estimated absorbed dose, Thyroid: 2.23 mGy
  Estimated absorbed dose, Upper, lower intestine wall: 4.24 mGy
  Estimated absorbed dose, Urinary bladder wall: 4.70 mGy
M3 (70.3 MBq)
  Effective dose (whole body): 1.52 mSv
  Estimated absorbed dose, Adrenals: 1.21 mGy
  Estimated absorbed dose, Brain: 0.820 mGy
  Estimated absorbed dose, Breasts: 0.560 mGy
  Estimated absorbed dose, Gallbladder wall: 1.35 mGy
  Estimated absorbed dose, Heart wall: 1.79 mGy
  Estimated absorbed dose, Kidneys: 12.7 mGy
  Estimated absorbed dose, Liver: 2.61 mGy
  Estimated absorbed dose, Lower large intestine wall: 0.670 mGy
  Estimated absorbed dose, Lungs: 3.91 mGy
  Estimated absorbed dose, Muscle: 0.605 mGy
  Estimated absorbed dose, Osteogenic cells: 0.837 mGy
  Estimated absorbed dose, Pancreas: 1.33 mGy
  Estimated absorbed dose, Red marrow: 0.662 mGy
  Estimated absorbed dose, Remainder: 0.780 mGy
  Estimated absorbed dose, Skin: 0.434 mGy
  Estimated absorbed dose, Small intestine: 1.61 mGy
  Estimated absorbed dose, Spleen: 2.28 mGy
  Estimated absorbed dose, Stomach wall: 0.815 mGy
  Estimated absorbed dose, Testes: 0.479 mGy
  Estimated absorbed dose, Thymus: 1.64 mGy
  Estimated absorbed dose, Thyroid: 0.643 mGy
  Estimated absorbed dose, Upper, lower intestine wall: 0.879 mGy
  Estimated absorbed dose, Urinary bladder wall: 1.96 mGy
M4 (153 MBq)
  Effective dose (whole body): 2.89 mSv
  Estimated absorbed dose, Adrenals: 3.04 mGy
  Estimated absorbed dose, Brain: 2.44 mGy
  Estimated absorbed dose, Breasts: 1.31 mGy
  Estimated absorbed dose, Gallbladder wall: 3.80 mGy
  Estimated absorbed dose, Heart wall: 1.79 mGy
  Estimated absorbed dose, Liver: 2.12 mGy
  Estimated absorbed dose, Lower large intestine wall: 2.51 mGy
  Estimated absorbed dose, Lungs: 4.01 mGy
  Estimated absorbed dose, Muscle: 35.0 mGy
  Estimated absorbed dose, Osteogenic cells: 5.85 mGy
  Estimated absorbed dose, Pancreas: 1.52 mGy
  Estimated absorbed dose, Red marrow: 2.02 mGy
  Estimated absorbed dose, Remainder: 1.96 mGy
  Estimated absorbed dose, Skin: 4.45 mGy
  Estimated absorbed dose, Small intestine: 1.69 mGy
  Estimated absorbed dose, Spleen: 2.12 mGy
  Estimated absorbed dose, Stomach wall: 1.10 mGy
  Estimated absorbed dose, Testes: 7.89 mGy
  Estimated absorbed dose, Thymus: 1.19 mGy
  Estimated absorbed dose, Thyroid: 7.36 mGy
  Estimated absorbed dose, Upper, lower intestine wall: 2.17 mGy
  Estimated absorbed dose, Urinary bladder wall: 2.81 mGy
Male n=4, mean±SD
  Effective dose (whole body): 0.0196±0.0019 mSv/MBq
  Estimated dose, Adrenals: 0.0181±0.00135 mGy/MBq
  Estimated dose, Brain: 0.0135±0.00305 mGy/MBq
  Estimated dose, Breasts: 0.00801±0.000253 mGy/MBq
  Estimated dose, Gallbladder wall: 0.0230±0.00361 mGy/MBq
  Estimated dose, Heart wall: 0.0214±0.00739 mGy/MBq
  Estimated dose, Kidneys: 0.142±0.0804 mGy/MBq
  Estimated dose, Liver: 0.0392±0.0195 mGy/MBq
  Estimated dose, Lower, large intestine wall: 0.0114±0.00246 mGy/MBq
  Estimated dose, Lungs: 0.0446±0.0167 mGy/MBq
  Estimated dose, Muscle: 0.0589±0.100 mGy/MBq
  Estimated dose, Osteogenic cells: 0.0180±0.0114 mGy/MBq
  Estimated dose, Pancreas: 0.0156±0.00485 mGy/MBq
  Estimated dose, Red marrow: 0.0104±0.00124 mGy/MBq
  Estimated dose, Remainder: 0.0117±0.000634 mGy/MBq
  Estimated dose, Skin: 0.0114±0.0101 mGy/MBq
  Estimated dose, Small intestine: 0.0269±0.0137 mGy/MBq
  Estimated dose, Spleen: 0.0340±0.0226 mGy/MBq
  Estimated dose, Stomach wall: 0.0108±0.00294 mGy/MBq
  Estimated dose, Testes: 0.0169±0.0202 mGy/MBq
  Estimated dose, Thymus: 0.0245±0.0190 mGy/MBq
  Estimated dose, Thyroid: 0.0178±0.0175 mGy/MBq
  Estimated dose, Upper, lower intestine wall: 0.0142±0.00181 mGy/MBq
  Estimated dose, Urinary bladder wall: 0.0180±0.00704 mGy/MBq
